Source: ChEMBL document CHEMBL2176919, “Design, synthesis, and biological evaluation of 17-cyclopropylmethyl-3,14β-dihydroxy-4,5α-epoxy-6β-[(4'-pyridyl)carboxamido]morphinan derivatives as peripheral selective μ opioid receptor Agents” (J Med Chem, 2012)
Activity calls are given as the source filed them.

Key:
Mu-type opioid receptor [1] = biological target: T1, Mu-type opioid receptor (Homo sapiens, UniProt P35372); assay: Agonist activity at mu opioid receptor expressed in CHO cells assessed as stimulation of [35S]-GTP-gammaS binding relative to DAMGO; assay type: cell-based
T1 sequence (P35372 whole entry): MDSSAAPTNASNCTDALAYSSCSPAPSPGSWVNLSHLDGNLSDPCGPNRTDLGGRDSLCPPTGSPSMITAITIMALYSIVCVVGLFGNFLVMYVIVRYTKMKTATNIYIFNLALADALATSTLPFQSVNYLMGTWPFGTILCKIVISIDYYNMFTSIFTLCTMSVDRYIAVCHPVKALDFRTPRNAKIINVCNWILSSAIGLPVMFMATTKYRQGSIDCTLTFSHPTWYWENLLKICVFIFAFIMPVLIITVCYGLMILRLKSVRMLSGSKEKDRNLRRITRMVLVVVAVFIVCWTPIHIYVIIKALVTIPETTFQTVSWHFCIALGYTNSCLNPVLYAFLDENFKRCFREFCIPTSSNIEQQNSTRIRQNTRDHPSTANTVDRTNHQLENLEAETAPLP

[2] = Selectivity ratio of Ki for kappa opioid receptor to Ki for mu opioid receptor
[3] = Selectivity ratio of Ki for delta opioid receptor to Ki for mu opioid receptor
Mus musculus [4] = assay: Antinociceptive activity in Swiss-Webster mouse assessed as thermal-stimulus induced tail flick latency at 10 mg/kg; assay type: functional
Method in brief: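 Male Swiss-Webster mice, 25–30 g, allowed 18 h to recover from transport. Warm-water tail flick, bath at 56 ± 0.1 °C; only mice with 2–4 s baseline latency used. Latency retested after drug at the appropriate time, 10 s cutoff. Expressed as %MPE = [(test − control latency)/(10 − control latency)] × 100, calculated per mouse, at least six mice per drug.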

[5] = biological target: T2, Kappa-type opioid receptor (Homo sapiens, UniProt P41145); assay: Displacement of [3H]DPN from kappa opioid receptor expressed in CHO cells after 1 hr; assay type: cell-based
T2 sequence (P41145 whole entry): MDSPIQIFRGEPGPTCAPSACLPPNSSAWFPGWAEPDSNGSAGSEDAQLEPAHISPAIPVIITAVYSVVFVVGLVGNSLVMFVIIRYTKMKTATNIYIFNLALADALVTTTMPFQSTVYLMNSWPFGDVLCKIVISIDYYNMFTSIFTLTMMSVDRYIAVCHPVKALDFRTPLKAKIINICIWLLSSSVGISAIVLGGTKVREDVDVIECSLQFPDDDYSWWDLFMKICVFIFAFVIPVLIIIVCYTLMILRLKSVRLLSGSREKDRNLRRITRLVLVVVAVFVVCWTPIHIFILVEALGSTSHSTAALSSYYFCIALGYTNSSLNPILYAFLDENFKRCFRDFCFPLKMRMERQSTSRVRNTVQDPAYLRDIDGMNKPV

[6] = biological target: T3, Delta-type opioid receptor (Homo sapiens, UniProt P41143); assay: Displacement of [3H]NTI from delta opioid receptor expressed in CHO cells after 1 hr; assay type: cell-based
T3 sequence (P41143 whole entry): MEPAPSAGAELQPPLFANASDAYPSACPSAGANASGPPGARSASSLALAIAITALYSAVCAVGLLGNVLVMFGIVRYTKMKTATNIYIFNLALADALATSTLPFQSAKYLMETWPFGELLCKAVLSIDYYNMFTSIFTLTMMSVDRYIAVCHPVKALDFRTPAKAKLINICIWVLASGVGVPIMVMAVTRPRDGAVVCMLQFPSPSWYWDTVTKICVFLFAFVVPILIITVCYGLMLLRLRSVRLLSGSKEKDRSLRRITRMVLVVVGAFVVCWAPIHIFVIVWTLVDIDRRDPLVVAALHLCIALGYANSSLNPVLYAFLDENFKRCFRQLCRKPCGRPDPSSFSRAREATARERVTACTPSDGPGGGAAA

Mu-type opioid receptor [7] = biological target: T1, Mu-type opioid receptor; assay: Displacement of [3H]Naloxone from mu opioid receptor expressed in CHO cells after 1 hr; assay type: cell-based
Caco-2 = assay: Apparent permeability of the compound across human Caco2 cells; assay type: ADME, cell-based
Method in brief: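 Caco-2 cells (passages 45–47) grown 22 days on 0.4 μm Transwell filters seeded at 80 000 cells/cm2, in DMEM with 10% FBS, antibiotics and nonessential amino acids. Drug in HEPES-buffered (10 mM) HBSS was added apically or basolaterally, and the receiver side was sampled up to 2 h. Samples were quantified by HPLC-UV. Papp = J/(A·Ci).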

Mus musculus [8] = assay: Inhibition of morphine-induced decrease in gastrointestinal motility in sc dosed Swiss-Webster mouse; assay type: functional
Method in brief: (§1)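 GI transit assay in male Swiss-Webster mice, groups of four or six. Compound or saline was given sc at time zero, then morphine (2 or 10 mg/kg) sc 5 min later. A charcoal meal was gavaged 20 min after morphine. Mice were killed 30 min after the meal, and charcoal distance was expressed as a percentage of small-intestine length from pylorus to cecum. Significance was tested by one-way ANOVA with Dunnett's test.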

Mus musculus [9] = assay: Effect on gastrointestinal motility in Swiss-Webster mouse at 10 mg/kg, sc; assay type: functional, organism-based; design: dose 10 mg/kg
Mus musculus [10] = assay: Inhibition of morphine-induced decrease in gastrointestinal motility in Swiss-Webster mouse at 10 mg/kg, sc; assay type: functional, organism-based; design: dose 10 mg/kg; method in brief: as §1
Mus musculus [11] = assay: Toxicity in morphine-pelleted Swiss-Webster mouse assessed as diarrhea up to 10 mg/kg, sc; assay type: organism-based; design: dose 10 mg/kg, route subcutaneous; details: in vivo
Mus musculus [12] = assay: Inhibition of morphine-induced decrease in gastrointestinal motility in sc dosed morphine-pelleted Swiss-Webster mouse; assay type: functional
Mus musculus [13] = assay: Inhibition of morphine-induced antinociceptive activity in Swiss-Webster mouse assessed as thermal-stimulus induced tail flick latency at 10 mg/kg; assay type: functional, organism-based; design: dose 10 mg/kg
Mus musculus [14] = assay: Antinociceptive activity in Swiss-Webster mouse assessed as thermal-stimulus induced tail flick latency at 10 mg/kg relative to morphine; assay type: functional
Method in brief: (§2)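 Warm-water tail flick test in male Swiss-Webster mice (25–30 g) with a 56 ± 0.1 °C bath. Only mice with a 2–4 s baseline latency were used, and a 10 s cutoff was applied. Latency was read after drug treatment. %MPE = [(test − control latency)/(10 − control latency)] × 100, computed per mouse with at least six mice per drug.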

[15] = biological target: T3, Delta-type opioid receptor; assay: Agonist activity at delta opioid receptor expressed in CHO cells assessed as stimulation of [35S]-GTP-gammaS binding relative to SNC80; assay type: functional, cell-based
[16] = biological target: T3, Delta-type opioid receptor; assay: Agonist activity at delta opioid receptor expressed in CHO cells assessed as stimulation of [35S]-GTP-gammaS binding; assay type: functional, cell-based
Method in brief: (§3)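 GTP[γS] functional assay in membranes of CHO cells expressing the cloned opioid receptor. Membrane protein 10 μg incubated at 30 °C with varying drug concentrations and 0.1 nM 35S-GTP[γS]: μ with 10 μM GDP for 2 h; κ and δ with 20 μM GDP for 1.5 h. Nonspecific binding defined with 10 μM unlabeled GTP[γS].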

[17] = biological target: T2, Kappa-type opioid receptor; assay: Agonist activity at kappa opioid receptor expressed in CHO cells assessed as stimulation of [35S]-GTP-gammaS binding relative to U50,488H; assay type: functional, cell-based
[18] = biological target: T2, Kappa-type opioid receptor; assay: Agonist activity at kappa opioid receptor expressed in CHO cells assessed as stimulation of [35S]-GTP-gammaS binding; assay type: functional, cell-based; method in brief: as §3
Mu-type opioid receptor [19] = biological target: T1, Mu-type opioid receptor; assay: Agonist activity at mu opioid receptor expressed in CHO cells assessed as stimulation of [35S]-GTP-gammaS binding; assay type: cell-based; method in brief: as §3
Mu-type opioid receptor [20] = biological target: T1, Mu-type opioid receptor; details: CHO; 100 nM
Mus musculus [21] = assay: Inhibition of morphine-induced decrease in gastrointestinal motility in morphine-pelleted Swiss-Webster mouse at 0.3 to 10 mg/kg, sc; assay type: functional, organism-based
Mus musculus [22] = assay: Inhibition of morphine-induced antinociceptive activity in Swiss-Webster mouse assessed as thermal-stimulus induced tail flick latency up to 30 mg/kg; assay type: functional, organism-based; design: dose 30 mg/kg
Mus musculus [23] = assay: Antinociceptive activity in Swiss-Webster mouse assessed as thermal-stimulus induced tail flick latency at 3 mg/kg relative to morphine; assay type: functional; method in brief: as §2

SMILES: O=C(N[C@@H]1CC[C@@]2(O)[C@H]3Cc4ccc(O)c5c4[C@@]2(CCN3CC2CC2)[C@H]1O5)c1ccnc(Br)c1
- Emax (Mu-type opioid receptor [1]): 50.8%
- Ratio Ki [2]: 0.3
- Ratio Ki [3]: 276

SMILES: CN1CC[C@]23c4c5ccc(O)c4O[C@H]2[C@@H](O)C=C[C@H]3[C@H]1C5 [MORPHINE]
- MPE (Mus musculus [4]): 100%

SMILES: O=C(N[C@@H]1CC[C@@]2(O)[C@H]3Cc4ccc(O)c5c4[C@@]2(CCN3CC2CC2)[C@H]1O5)c1ccncc1Br
- Emax (Mu-type opioid receptor [1]): 23.2%
- Ratio Ki [2]: 6
- Ratio Ki [3]: 285

SMILES: COc1cnccc1C(=O)N[C@@H]1CC[C@@]2(O)[C@H]3Cc4ccc(O)c5c4[C@@]2(CCN3CC2CC2)[C@H]1O5
- Ki [5]: 4.28 nM
- Ratio Ki [2]: 10
- Ratio Ki [3]: 242
- Ki [6]: 104 nM
- Ki (Mu-type opioid receptor [7]): 0.43 nM

SMILES: Cc1cnccc1C(=O)N[C@@H]1CC[C@@]2(O)[C@H]3Cc4ccc(O)c5c4[C@@]2(CCN3CC2CC2)[C@H]1O5
- Papp (Caco-2): permeable
- ED50 (Mus musculus [8]): 7.85 mg/kg
- Activity (Mus musculus [9]): Active
- inhibition (Mus musculus [10]): Active
- Activity (Mus musculus [11]): Non-toxic
- ED50 (Mus musculus [12]): 0.03 mg/kg
- inhibition (Mus musculus [12]): Dose-dependent effect
- inhibition (Mus musculus [13]): inactive
- MPE (Mus musculus [14]): 4.4%
- Emax [15]: 90.2%
- EC50 [16]: 38.6 nM
- Emax [17]: 31.4%
- EC50 [18]: 26.4 nM
- Emax (Mu-type opioid receptor [1]): 30.6%
- Ratio Ki [2]: 166
- Ratio Ki [3]: 470

SMILES: N#Cc1cc(C(=O)N[C@@H]2CC[C@@]3(O)[C@H]4Cc5ccc(O)c6c5[C@@]3(CCN4CC3CC3)[C@H]2O6)ccn1
- Ki [5]: 0.13 nM
- Emax (Mu-type opioid receptor [1]): 43.1%
- EC50 (Mu-type opioid receptor [19]): 10 nM
- Ratio Ki [2]: 0.1
- Ratio Ki [3]: 60
- Ki [6]: 75.3 nM
- Ki (Mu-type opioid receptor [7]): 1.25 nM

SMILES: C[C@@H](O)[C@H](NC(=O)[C@H]1NC(=O)[C@H]([C@@H](C)O)NC(=O)[C@H](CCCNC(=N)N)NC(=O)[C@@H](Cc2c[nH]c3ccccc23)NC(=O)[C@H](Cc2ccc(O)cc2)NC(=O)[C@@H](NC(=O)[C@H](N)Cc2ccccc2)CSSC1(C)C)C(N)=O
- Emax (Mu-type opioid receptor [20]): 1.99%

SMILES: O=C(Cc1ccncc1)N[C@@H]1CC[C@@]2(O)[C@H]3Cc4ccc(O)c5c4[C@@]2(CCN3CC2CC2)[C@H]1O5
- Emax (Mu-type opioid receptor [1]): 32.8%
- Ratio Ki [2]: 10.6
- Ratio Ki [3]: 1020

SMILES: O=C(N[C@@H]1CC[C@@]2(O)[C@H]3Cc4ccc(O)c5c4[C@@]2(CCN3CC2CC2)[C@H]1O5)c1ccncc1Cl
- Emax (Mu-type opioid receptor [1]): 24.9%
- Ratio Ki [2]: 30
- Ratio Ki [3]: 746

SMILES: C[N@+]1(CC2CC2)CC[C@]23c4c5ccc(O)c4O[C@H]2C(=O)CC[C@@]3(O)[C@H]1C5
- Ratio Ki [2]: 10
- Ratio Ki [3]: 24

SMILES: O=C(N[C@@H]1CC[C@@]2(O)[C@H]3Cc4ccc(O)c5c4[C@@]2(CCN3CC2CC2)[C@H]1O5)c1ccncc1
- Emax [17]: 45.5%
- EC50 [18]: 28.8 nM

SMILES: O=C(N[C@@H]1CC[C@@]2(O)[C@H]3Cc4ccc(O)c5c4[C@@]2(CCN3CC2CC2)[C@H]1O5)c1ccnc(Cl)c1
- Emax (Mu-type opioid receptor [1]): 58.2%
- Ratio Ki [2]: 1.5
- Ratio Ki [3]: 6110

SMILES: O=C(CCc1ccncc1)N[C@@H]1CC[C@@]2(O)[C@H]3Cc4ccc(O)c5c4[C@@]2(CCN3CC2CC2)[C@H]1O5
- Emax (Mu-type opioid receptor [1]): 22.6%
- Ratio Ki [2]: 2.9
- Ratio Ki [3]: 516

SMILES: O=C(N[C@@H]1CC[C@@]2(O)[C@H]3Cc4ccc(O)c5c4[C@@]2(CCN3CC2CC2)[C@H]1O5)c1ccnnc1
- Ki [5]: 1.57 nM
- Emax (Mu-type opioid receptor [1]): 27.6%
- EC50 (Mu-type opioid receptor [19]): 28.3 nM
- Ratio Ki [2]: 0.7
- Ratio Ki [3]: 203
- Ki [6]: 420 nM
- Ki (Mu-type opioid receptor [7]): 2.07 nM

SMILES: Cc1cc(C(=O)N[C@@H]2CC[C@@]3(O)[C@H]4Cc5ccc(O)c6c5[C@@]3(CCN4CC3CC3)[C@H]2O6)ccn1
- Emax (Mu-type opioid receptor [1]): 43.3%
- Ratio Ki [2]: 1.5
- Ratio Ki [3]: 232

SMILES: CN1CCC(C(=O)N[C@@H]2CC[C@@]3(O)[C@H]4Cc5ccc(O)c6c5[C@@]3(CCN4CC3CC3)[C@H]2O6)CC1
- Emax (Mu-type opioid receptor [1]): 37.2%
- Ratio Ki [2]: 7.5
- Ratio Ki [3]: 2970

SMILES: COc1cc(C(=O)N[C@@H]2CC[C@@]3(O)[C@H]4Cc5ccc(O)c6c5[C@@]3(CCN4CC3CC3)[C@H]2O6)ccn1
- Ki [5]: 0.46 nM
- Emax (Mu-type opioid receptor [1]): 25.3%
- EC50 (Mu-type opioid receptor [19]): 7.89 nM
- Ratio Ki [2]: 0.8
- Ratio Ki [3]: 267
- Ki [6]: 160 nM
- Ki (Mu-type opioid receptor [7]): 0.6 nM

SMILES: O=C(CNC(=O)c1ccncc1)N[C@@H]1CC[C@@]2(O)[C@H]3Cc4ccc(O)c5c4[C@@]2(CCN3CC2CC2)[C@H]1O5
- Papp (Caco-2): permeable
- Activity (Mus musculus [9]): Active
- inhibition (Mus musculus [10]): inactive
- Activity (Mus musculus [11]): Non-toxic
- inhibition (Mus musculus [21]): Active
- ED50 (Mus musculus [12]): 0.08 mg/kg
- inhibition (Mus musculus [22]): inactive
- MPE (Mus musculus [23]): 11.2%
- Emax [15]: 84.3%
- EC50 [16]: 19 nM
- Emax [17]: 23.5%
- EC50 [18]: 25 nM
- Emax (Mu-type opioid receptor [1]): 22.6%
